Source: PubChem (several laboratories)
Most compounds without a hit are left out; they make up all but 11% or so of the library.
S1P1 ag pot: S1P1 (human) agonism or agonism potentiation | S1P1 CRE-bla cells, forskolin, beta-lactamase FRET, potentiator mode; S1P1 agonist co-added at EC20, 2 nM; 100% = saturating reference agonist, 0% = basal | 56,000 tested, 0.57% active | P21453 | activation, % at 9.5 µM;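 active = activation above a cutoff set at the mean activation of all tested compounds plus 3 SD, cut at about 54% in these data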;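 also: forskolin at 4 µM as EC80 and the EC20 agonist is SEW2871; 100% = SEW2871 at its EC100 plus forskolin at EC80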
M1 antag: M1 muscarinic receptor (rat) antagonism; AID 628; P08482; 64,000 tested, 3.4% active; B-score at 10 µM; CHO-M1 cells, Fluo-4 calcium, ACh EC80 antagonist mode; active compounds read low;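 active = calcium fluorescence response, raw or row-and-column corrected B-score, differing from the plate sample mean either way at a set confidence level, mostly lower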
M1 ag: agonists of M1 muscarinic receptor; CHO-M1 cells, Fluo-4 calcium fluorescence, agonist mode; active compounds read high; B-score at 10 µM; 64,000 tested, 3% active; AID 626;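 active = fluorescence rise, raw or as B-score row- and column-corrected plate score, outside the 99.7% band of its plate's samples, either direction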
S1P3 agonist: agonists of human S1P3 receptor; Q99500; S1P3 NFAT-BLA reporter cells, agonism, FRET ratio; relative to 1 µM S1P, basal subtracted; activation, % at 4.5 µM; 60,000 tested, 0.1% active;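 active = activation above the screen-wide mean plus 3 SD, cut at about 4.5% in these data, passing the limit was not always enough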
Target sequence (Q99500 whole entry, looked up): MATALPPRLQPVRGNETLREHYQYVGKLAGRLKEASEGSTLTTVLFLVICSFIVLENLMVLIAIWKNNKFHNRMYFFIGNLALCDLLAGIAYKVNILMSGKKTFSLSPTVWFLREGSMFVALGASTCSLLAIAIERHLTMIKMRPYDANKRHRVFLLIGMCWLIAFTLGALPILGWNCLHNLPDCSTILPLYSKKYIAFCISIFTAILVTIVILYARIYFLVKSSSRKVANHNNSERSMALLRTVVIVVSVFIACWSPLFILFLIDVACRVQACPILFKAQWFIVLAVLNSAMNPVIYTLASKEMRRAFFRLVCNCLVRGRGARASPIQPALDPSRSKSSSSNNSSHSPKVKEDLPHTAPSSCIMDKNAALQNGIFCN
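material = human S1P3 NFAT-BLA reporter CHO cells | schedule = 4 h compound at 37 °C, 2 h substrate at RT | measured by = fluorescent BLA substrate, ex 405 nm, em 460/535 nm ratio | controls = 1 µM S1P reference | replication = primary once, confirmation triplicate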
D1 allo mod: D1 dopamine receptor (human) allosteric modulation. HEK293 D1, CRE-luciferase, dopamine EC30 potentiation; actives deviate in either direction. B-score at 10 µM. 58,000 tested, 5.9% active. AID 641;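 active = luminescence count or its row- and column-corrected plate score outside the 99.7% band of the plate's sample wells, on either side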
D1 PAM confirm: D1 receptor (human) allosteric modulation, confirmed | AID 642 | HEK293 D1 CRE-luciferase, dopamine EC30 potentiation; active compounds read high | shares compounds with D1 allo mod | 2,200 tested, 88% active | luminescence at 10 µM;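 active = luminescence in either of two replicates above the same-plate mean plus 3 SD of the low-dose dopamine control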
D1 no dopamine: activates D1 CRE-luciferase signal without dopamine present. shares compounds with D1 allo mod. HEK293 D1 CRE-luciferase, luminescence, no dopamine; active compounds read high. luminescence at 10 µM. 1,900 tested, 0.8% active; in the data active = luminescence above about 3900
Isoprot counter: isoproterenol response counter-screen activity for D1 modulators. shares compounds with D1 allo mod. HEK293 D1 CRE-luciferase, isoproterenol EC30 counter-screen; active compounds read high. luminescence at 10 µM. 2,200 tested, 63% active. AID 647;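 active = luminescence in either replicate above plate mean of wells with a partly effective reference agonist dose plus 3 SD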;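 also: isoproterenol raises cAMP through native beta-adrenoceptor Gs so signal bypasses D1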
* hit, by the source's call; · = no result given.

SMILES	S1P1 ag pot	M1 antag	M1 ag	S1P3 agonist	D1 allo mod	D1 PAM confirm	D1 no dopamine	Isoprot counter
Cc1ccc(C(C#N)N2CCOCC2)cc1 (centres undefined)	-12.8	-0.0981	-0.228	0.7	-1.73	·	·	·
CCc1ccc(NC(=O)C2CC=CCC2C(=O)O)cc1 (centres undefined)	·	-0.234	0.274	·	1.38	·	·	·
CCc1nn(CC(=O)NCCCN2CCCC2=O)c(=O)c2cc3sccc3n12	-31.7	-0.417	-0.0367	-0.5	0.131	·	·	·
CCc1nc(N2CCCCC2)c2oc3ccccc3c2n1	-7.3	-0.149	1.28	-0.8	6.35*	6440*	1852	2916
O=C(CSc1nnc(C2CCCCC2)n1Cc1ccccc1)NCc1ccco1	-8.1	-0.745	0.854	-1.0	-0.0219	·	·	·
CC1CCN(Cc2c(C#N)c3ccccc3n2C)CC1	·	-0.0201	0.554	·	-0.0855	·	·	·
CCOc1cccc(C2c3c(oc4cc(C)c(C)cc4c3=O)C(=O)N2CCCN(C)C)c1 (centres undefined)	3.8	0.23	-0.354	-0.9	-0.0752	·	·	·
CC(C)CC(=O)CN1C(=O)C2(OCCO2)c2ccccc21	-7.6	2.03	1.23	-0.6	-0.00254	·	·	·
CCOc1cc(C2C(C(=O)c3ccc(C)o3)=C(O)C(=O)N2CCc2ccccc2)ccc1O (centres undefined)	·	-0.217	0.294	·	-0.0871	·	·	·
CCOc1ccc(CC(=O)C2C(=O)CCCC2=O)cc1OCC	3.1	0.323	-0.41	0.0	4.28*	10588*	1684	3484*
COc1ccc(-c2nn3cnnc3s2)cc1OC	-44.6	0.479	-0.234	0.4	12.8*	16540*	1640	5880*
Brc1cc2c(cc1Cn1c(-c3cncs3)nc3ccccc31)OCO2	-18.9	0.61	0.365	-0.9	19.6*	14624*	1768	4300*
O=C(Nc1ccccc1Cl)N1CCN(c2ccc3nnc(-c4ccccc4)n3n2)CC1	-19.2	-1.03	1.52	-0.5	5.45*	14068*	·	4436*
COc1ccc(C)cc1NC(=O)CSc1nnc(-c2ccc(OC)c(OC)c2)n1N	·	-0.0265	0.311	·	22.3*	18440*	1560	5076*
Cc1ccc(-c2cc(-c3ccc4c(c3)OCO4)c(C#N)c(N)n2)o1	-67.5	0.252	-0.0935	0.9	5.87*	8720*	1720	3424
CCCCN(C)CCCNC(=O)CS(=O)Cc1nc(-c2ccc(OC)c(OC)c2)oc1C (centres undefined)	1.9	-0.145	0.866	-0.5	0.323	·	·	·
COc1ccc(C(=O)c2coc3ccc(O)c(CN(C)C)c23)cc1	-10.0	-0.439	1	0.2	0.307	·	·	·
Cc1sc2ncnc(SCc3ccco3)c2c1C	-14.3	0.197	1.36	0.3	0.535	·	·	·
CSc1nc2c(c(=O)n1-c1ccccc1)SCC2	·	0.518	0.802	·	2.74*	11540*	1796	2764
CC1CCN(C(=O)Cn2c(=O)n(Cc3ccc4c(c3)OCO4)c(=O)c3ccccc32)CC1	-3.8	·	·	-1.4	·	·	·	·
O=c1[nH]c2ccsc2c(=O)n1-c1ccc(F)c(Cl)c1	·	1.04	0	·	8.28*	14224*	1628	4320*
CC(=O)NCCn1c(SCc2ccccc2F)nc2ccccc2c1=O	-17.4	-0.101	0.0609	-1.1	9.13*	8204*	1528	3388*
O=S(=O)(c1ccccc1Cl)N1CCC(O)(c2ccc3c(c2)OCO3)CC1	36.1	1.05	-0.298	0.1	0.312	·	·	·
NC12CC3CC(C1)CC(CO)(C3)O2	8.3	-0.11	0.744	0.8	-0.0205	·	·	·
CCOC(=O)c1c(NC(=O)CN(CC)CC)sc2c1CCN(C(=O)OCC)C2	-43.3	·	·	-1.7	6.12*	8852*	1716	3320*
SMILES	S1P1 ag pot	M1 antag	M1 ag	S1P3 agonist	D1 allo mod	D1 PAM confirm	D1 no dopamine	Isoprot counter
CCCC(=O)Nc1nn(C)c2nc3c(C)cccc3cc12	-0.8	0.0753	0.483	-0.6	-0.0255	·	·	·
Cc1ncoc1C(=O)Nc1cccc(Cl)c1	-13.1	0.147	0.703	0.5	-0.0169	·	·	·
CCOc1ccc(-c2nc(S(=O)(=O)c3ccccc3)c(NCc3cccnc3)o2)cc1	-10.0	-0.584	-0.18	-0.8	5.7*	8380*	1552	3248*
CCOC(=O)c1c(C)c2c(n1C)CCC/C2=N\O	-21.5	-0.126	1	0.3	6.5*	9680*	1536	5084*
COC(=O)c1sccc1NC(=O)Cn1nnc(-c2ccc(C)cc2)n1	·	0.461	1.22	-0.9	2.42*	4304	1332	2284
CCOC(=O)C1(C(F)(F)F)N=C(c2cccnc2)OC(N2CCOCC2)=N1 (centres undefined)	-12.7	0.832	0.452	0.5	0.0909	·	·	·
O=C(CSc1nc2ccccc2c(=O)[nH]1)Nc1ccc(S(=O)(=O)N2CCCC2)cc1	37.2	-0.439	0.355	-1.3	1.19	·	·	·
c1ccc(-c2cc(-c3nc(-c4ccccn4)no3)c3ccccc3n2)cc1	-6.8	0.505	-0.693	-2.6	1.14	·	·	·
CC(=O)NCCn1c(SCc2cc(=O)n3cc(Cl)ccc3n2)nc2ccccc2c1=O	-28.1	1.58	-1.01	1.1	3.72*	8148*	1496	3584*
CCc1ccc2nc(SCC(=O)N(CC)CC)c(C#N)cc2c1	-21.5	1.07	-0.838	-0.4	3.13*	8128*	1728	3652*
CCOc1cc(-c2c(C)c(CC)nc(N)c2C#N)ccc1O	-12.8	0.61	-0.0545	-0.7	1.88*	10600*	1960	3752*
Cc1ccc(-c2nc3ncccn3c2NC(=O)C2CC2)cc1	-36.9	0.359	1.09	-0.6	2.83*	8360*	1836	2576
Clc1ccccc1-c1nnc2sc(-c3ccc(Br)o3)nn12	11.0	-0.168	1.16	-0.8	2.3*	8388*	1560	2532
CCCn1c(-c2cccs2)nc2ccccc21	8.0	0.706	0.849	-0.7	-0.294	·	·	·
CCSc1nc2c(c(=O)[nH]c(=O)n2C)n1Cc1ccc(Cl)cc1	-52.1	1.18	-0.0778	-0.1	5.47*	15452*	1584	4916*
Cc1cccc(NC2=NC3(CCCCC3)N=C(N)N2)c1	-11.4	0.51	0.992	0.2	-3.57	·	·	·
COc1ccc(S(=O)(=O)N2CCN(CC(=O)Nc3ccc(C)c(F)c3)CC2)cc1	-6.0	0.395	-2.01	-0.9	-0.733	·	·	·
CCOC(=O)c1c(-c2cccs2)csc1NC(=O)CN1CCOCC1	-32.5	-1.28	0.721	0.3	11*	19940*	1788	5404*
COc1ccc(NC2=NCCC(=O)N2Cc2cccs2)cc1	9.1	0.0637	-0.0674	0.3	0.261	·	·	·
CN(C)C(=O)CN(c1ccc(F)c(Cl)c1)S(C)(=O)=O	-2.5	0.889	0.115	0.9	0.16	·	·	·
